Test results reported in ChEMBL document CHEMBL3526002, “Tissue distribution and identification of radioactivity components at elimination phase after oral administration of [¹⁴C]CS-1036, an α-amylase inhibitor, to rats” (Drug Metab Dispos, 2013).
Blank lines part the entries; values can stand above or below the compound they belong to.

Experiments:
Plasma [1] = experiment: Drug level in albino F344/DuCrlCrlj rat plasma treated with [14C]CS-1036 at 10 mg/kg, po after 8 to 72 hrs by liquid scintillation counting; assay type: ADME, organism-based; parameters: dose 10 mg/kg, dosed compound name [14C]CS-1036, route oral; details: in vivo
Rattus norvegicus = experiment: Half life in po dosed rat dosed and assessed as 1,4-dideoxy-1,4-imino-D-arabinitol level (M1); assay type: ADME, organism-based; parameters: dosed compound name M1; details: in vivo
Plasma [2] = experiment: Drug metabolism in albino F344/DuCrlCrlj rat plasma protein treated with at 10 mg/kg, po of [14C]CS-1036 administered for 5 days by liquid scintillation counting; assay type: ADME, organism-based; parameters: dose 10 mg/kg, dosed compound name [14C]CS-1036, route oral; details: in vivo, 120 h
How it was run: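 Male F344/DuCrlCrlj rats (n = 3) received oral [14C]CS-1036 at 10 mg/kg/day for 5 days at 24-h intervals, with food freely available. Plasma was taken from the abdominal aorta 24 h after the fifth dose and pooled. It was precipitated with acetonitrile, and the pellets were washed with 0.4 M TCA, 80% methanol and 30% ether/ethanol until washes were below twice background. Pellets were HCl-hydrolysed, and recovered radioactivity was counted by LSC.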

[3] = Drug excretion in po dosed rat urine dosed as [14C]CS-1036 assessed as 1,4-dideoxy-1,4-imino-D-arabinitol (M1) level up to 24 hrs; assay type: ADME, organism-based; parameters: dosed compound name [14C]CS-1036; details: in vivo
Intestine = experiment: Drug metabolism in po dosed rat in intestinal flora treated with [14C]CS-1036 by liquid scintillation counting; assay type: ADME, organism-based; parameters: dosed compound name [14C]CS-1036; details: in vivo
[4] = Systemic absorption of acarbose estimated from drug excretion in human urine; assay type: ADME; parameters: dosed compound name acarbose
Plasma [5] = experiment: Drug uptake in albino F344/DuCrlCrlj rat assessed as radioactivity in aspartic acid in plasma protein at 10 mg/kg, po administered for 5 days by accelerator mass spectrometry analysis; assay type: ADME, organism-based; parameters: dose 10 mg/kg, dosed compound name [14C]CS-1036, route oral; details: in vivo, 120 h
How it was run: (§1)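 Rats were dosed orally with [14C]CS-1036 at 10 mg/kg/day for 5 days. Pooled plasma protein was washed and HCl-hydrolysed, then PTC-derivatized. It was separated by HPLC (40°C, gradient, UV 254 nm) and fractionated every 6 s over 0–15 min. Fraction 14C was measured by AMS after subtracting matching control-plasma fractions. Peaks were assigned by retention time against amino acid standards, and each fraction was expressed as % of injected radioactivity.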

Plasma [6] = experiment: Drug uptake in albino F344/DuCrlCrlj rat assessed as radioactivity in glutamic acid in plasma protein at 10 mg/kg, po administered for 5 days by accelerator mass spectrometry analysis; assay type: ADME, organism-based; parameters: dose 10 mg/kg, dosed compound name [14C]CS-1036, route oral; details: in vivo, 120 h; how it was run: as §1
[7] = Drug uptake in albino F344/DuCrlCrlj rat assessed as radioactivity in oleic acid in adipose tissue homogenates at 10 mg/kg, po administered for 4 days by LC-MS/MS spectra analysis; details: in vivo, 96 h
[8] = Drug uptake in albino F344/DuCrlCrlj rat assessed as radioactivity in palmitic acid in adipose tissue homogenates at 10 mg/kg, po administered for 4 days by LC-MS/MS spectra analysis; details: in vivo, 96 h

Structure (SMILES): N[C@@H](CC(=O)O)C(=O)O [ASPARTIC ACID]
Compound recovery (Plasma [5]): 18.5%

Structure (SMILES): CCCCCCCC/C=C\CCCCCCCC(=O)O [OLEIC ACID]
Compound recovery [7]: Active

Structure (SMILES): CCCCCCCCCCCCCCCC(=O)O [PALMITIC ACID]
Compound recovery [8]: Active

Other lines, results leading:

Drug metabolism (Plasma [1]): metabolite_detected | t1/2 (Rattus norvegicus): 48 min | Drug metabolism (Plasma [2]): metabolite_detected | Compound recovery [3]: 5.3% | Drug metabolism (Intestine): metabolite_detected
Structure (SMILES): OC[C@H]1NC[C@@H](O)[C@@H]1O

Fa [4]: 1.7%
Structure (SMILES): C[C@H]1O[C@H](O[C@H]2[C@H](O)[C@@H](O)[C@@H](O[C@H]3[C@H](O)[C@@H](O)C(O)O[C@@H]3CO)O[C@@H]2CO)[C@H](O)[C@@H](O)[C@@H]1N[C@H]1C=C(CO)[C@@H](O)[C@H](O)[C@H]1O (stereo not given in full) [ACARBOSE]

Compound recovery (Plasma [6]): 36.5%
Structure (SMILES): N[C@@H](CCC(=O)O)C(=O)O [GLUTAMIC ACID]
